Results taken from ChEMBL document CHEMBL1129929, “Analogues of methotrexate in rheumatoid arthritis. 1. Effects of 10-deazaaminopterin analogues on type II collagen-induced arthritis in mice” (J Med Chem, 1997).
One block for each compound: values may come before it.

Tests used:
[1] = Concentration required to inhibit the growth of chang liver cells; type: functional; settings: Homo sapiens
L1210 = assay: Concentration required to inhibit the growth of L1210 cells; type: functional, cell-based; settings: Mus musculus
Mus musculus [2] = assay: Incidence of disease(mouse type II collagen arthritis) was scored as the percentage of animals within each experimental group that exhibited joint or limb inflammation on day 30 at intraperitoneal of dose 2.5 mg/kg; type: functional
In short: (§1)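 DBA/1 mice were immunized with bovine type II collagen (modified Courtenay method), with a collagen booster on day 21. Compounds were given ip starting 2 days before the first collagen challenge and every 2 days thereafter. Incidence was the percentage of animals per group with joint or limb inflammation, scored on days 23, 30, 37 and 44.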

Mus musculus [3] = assay: Incidence of disease(mouse type II collagen arthritis) was scored as the percentage of animals within each experimental group that exhibited joint or limb inflammation on day 30 at intraperitoneal of dose 5 mg/kg; type: functional; in short: as §1
Mus musculus [4] = assay: Incidence of disease(mouse type II collagen arthritis) was scored as the percentage of animals within each experimental group that exhibited joint or limb inflammation on day 37 at intraperitoneal of dose 1.25 mg/kg; type: functional; in short: as §1
Mus musculus [5] = assay: Incidence of disease(mouse type II collagen arthritis) was scored as the percentage of animals within each experimental group that exhibited joint or limb inflammation on day 37 at intraperitoneal of dose 12 mg/kg; type: functional; in short: as §1
Mus musculus [6] = assay: Incidence of disease(mouse type II collagen arthritis) was scored as the percentage of animals within each experimental group that exhibited joint or limb inflammation on day 23 at intraperitoneal dose of 1.25 mg/kg; type: functional; in short: as §1
Mus musculus [7] = assay: Incidence of disease(mouse type II collagen arthritis) was scored as the percentage of animals within each experimental group that exhibited joint or limb inflammation on day 23 at intraperitoneal dose of 5 mg/kg; type: functional; in short: as §1
Mus musculus [8] = assay: Incidence of disease(mouse type II collagen arthritis) was scored as the percentage of animals within each experimental group that exhibited joint or limb inflammation on day 23 at intraperitoneal of dose 12 mg/kg; type: functional; in short: as §1
Mus musculus [9] = assay: Incidence of disease(mouse type II collagen arthritis) was scored as the percentage of animals within each experimental group that exhibited joint or limb inflammation on day 30 at intraperitoneal of dose 1.25 mg/kg; type: functional; in short: as §1
Mus musculus [10] = assay: Incidence of disease(mouse type II collagen arthritis) was scored as the percentage of animals within each experimental group that exhibited joint or limb inflammation on day 30 at intraperitoneal of dose 12 mg/kg; type: functional; in short: as §1
Mus musculus [11] = assay: Tested for antiinflammatory activity on mouse type II collagen arthritis as Paw swelling* of all animals in each group on day 23 at intraperitoneal dose of 1.25 mg/kg; type: functional
In short: (§2)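 DBA/1 mice immunized with bovine type II collagen (Courtenay method, modified), antigen booster at day 21. Compounds given ip from 2 days before the first collagen challenge, then every 2 days. Hind paw dimensions (mm) measured for both limbs of all animals, expressed as mean ± SD. Eight mice per dose; untreated controls pooled from four experiments (48 animals).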

Mus musculus [12] = assay: Tested for antiinflammatory activity on mouse type II collagen arthritis as Paw swelling* of all animals in each group on day 44 at intraperitoneal dose of 12 mg/kg; type: functional; in short: as §2
Mus musculus [13] = assay: Tested for antiinflammatory activity on mouse type II collagen arthritis as Paw swelling* of all animals in each group on day 44 at intraperitoneal dose of 5 mg/kg; type: functional; in short: as §2
Mus musculus [14] = assay: Tested for antiinflammatory activity on mouse type II collagen arthritis as Paw swelling* of all animals in each group on day 30 at intraperitoneal dose of 1.25 mg/kg; type: functional; in short: as §2
Mus musculus [15] = assay: Tested for antiinflammatory activity on mouse type II collagen arthritis as Paw swelling* of all animals in each group on day 30 at intraperitoneal dose of 12 mg/kg; type: functional; in short: as §2
Mus musculus [16] = assay: Tested for antiinflammatory activity on mouse type II collagen arthritis as Paw swelling* of all animals in each group on day 23 at intraperitoneal dose of 2.25 mg/kg; type: functional; in short: as §2
Mus musculus [17] = assay: Tested for antiinflammatory activity on mouse type II collagen arthritis as Paw swelling* of all animals in each group on day 23 at intraperitoneal dose of 5 mg/kg; type: functional; in short: as §2
Mus musculus [18] = assay: Tested for antiinflammatory activity on mouse type II collagen arthritis as Paw swelling* of all animals in each group on day 23 at intraperitoneal dose of 12 mg/kg; type: functional; in short: as §2
Mus musculus [19] = assay: Incidence of disease(mouse type II collagen arthritis) was scored as the percentage of animals within each experimental group that exhibited joint or limb inflammation on day 37 at intraperitoneal of dose 2.5 mg/kg; type: functional; in short: as §1
Mus musculus [20] = assay: Incidence of disease(mouse type II collagen arthritis) was scored as the percentage of animals within each experimental group that exhibited joint or limb inflammation on day 37 at intraperitoneal of dose 5 mg/kg; type: functional; in short: as §1
Mus musculus [21] = assay: Incidence of disease(mouse type II collagen arthritis) was scored as the percentage of animals within each experimental group that exhibited joint or limb inflammation on day 44 at intraperitoneal of dose 1.25 mg/kg; type: functional; in short: as §1
Mus musculus [22] = assay: Incidence of disease(mouse type II collagen arthritis) was scored as the percentage of animals within each experimental group that exhibited joint or limb inflammation on day 44 at intraperitoneal of dose 12 mg/kg; type: functional; in short: as §1
Mus musculus [23] = assay: Incidence of disease(mouse type II collagen arthritis) was scored as the percentage of animals within each experimental group that exhibited joint or limb inflammation on day 44 at intraperitoneal of dose 5 mg/kg; type: functional; in short: as §1
Mus musculus [24] = assay: Tested for antiinflammatory activity on mouse type II collagen arthritis as Paw swelling* of all animals in each group onn day 44 at intraperitoneal dose of 2.25 mg/kg; type: functional; in short: as §2
Mus musculus [25] = assay: Tested for antiinflammatory activity on mouse type II collagen arthritis as Paw swelling* of all animals in each group on day 30 at intraperitoneal dose of 2.25 mg/kg; type: functional; in short: as §2
Mus musculus [26] = assay: Tested for antiinflammatory activity on mouse type II collagen arthritis as Paw swelling* of all animals in each group on day 30 at intraperitoneal dose of 5 mg/kg; type: functional; in short: as §2
Mus musculus [27] = assay: Tested for antiinflammatory activity on mouse type II collagen arthritis as Paw swelling* of all animals in each group on day 37 at intraperitoneal dose of 12 mg/kg; type: functional; in short: as §2
Mus musculus [28] = assay: Tested for antiinflammatory activity on mouse type II collagen arthritis as Paw swelling* of all animals in each group on day 37 at intraperitoneal dose of 2.25 mg/kg; type: functional; in short: as §2
Mus musculus [29] = assay: Tested for antiinflammatory activity on mouse type II collagen arthritis as Paw swelling* of all animals in each group on day 37 at intraperitoneal dose of 5 mg/kg; type: functional; in short: as §2
Mus musculus [30] = assay: Incidence of disease(mouse type II collagen arthritis) was scored as the percentage of animals within each experimental group that exhibited joint or limb inflammation on day 23 at intraperitoneal dose of 2.5 mg/kg; type: functional; in short: as §1
Mus musculus [31] = assay: Incidence of disease(mouse type II collagen arthritis) was scored as the percentage of animals within each experimental group that exhibited joint or limb inflammation on day 44 at intraperitoneal of dose 2.5 mg/kg; type: functional; in short: as §1
Mus musculus [32] = assay: Incidence of disease(mouse type II collagen arthritis) was scored as the percentage of animals within each experimental group that exhibited joint or limb inflammation on day 30 at intraperitoneal of dose 18 mg/kg; type: functional; in short: as §1
Mus musculus [33] = assay: Incidence of disease(mouse type II collagen arthritis) was scored as the percentage of animals within each experimental group that exhibited joint or limb inflammation on day 37 at intraperitoneal of dose 18 mg/kg; type: functional; in short: as §1
Mus musculus [34] = assay: Incidence of disease(mouse type II collagen arthritis) was scored as the percentage of animals within each experimental group that exhibited joint or limb inflammation on day 23 at intraperitoneal dose of 18 mg/kg; type: functional; in short: as §1
Mus musculus [35] = assay: Tested for antiinflammatory activity on mouse type II collagen arthritis as Paw swelling* of all animals in each group on day 44 at intraperitoneal dose of 18 mg/kg; type: functional; in short: as §2
Mus musculus [36] = assay: Tested for antiinflammatory activity on mouse type II collagen arthritis as Paw swelling* of all animals in each group on day 23 at intraperitoneal dose of 18 mg/kg; type: functional; in short: as §2
Mus musculus [37] = assay: Incidence of disease(mouse type II collagen arthritis) was scored as the percentage of animals within each experimental group that exhibited joint or limb inflammation on day 44 at intraperitoneal of dose 18 mg/kg; type: functional; in short: as §1
Mus musculus [38] = assay: Tested for antiinflammatory activity on mouse type II collagen arthritis as Paw swelling* of all animals in each group on day 37 at intraperitoneal dose of 18 mg/kg; type: functional; in short: as §2
Mus musculus [39] = assay: Tested for antiinflammatory activity on mouse type II collagen arthritis as Paw swelling* of all animals in each group on day 30 at intraperitoneal dose of 18 mg/kg; type: functional; in short: as §2

IC50 (L1210): 268 nM
SMILES: CCC(Cc1cnc2nc(N)nc(N)c2n1)c1ccc(C(=O)NC(CCC(=O)O)C(=O)O)cn1 (stereo not given)
IC50 [1]: 35 nM
Animals (Mus musculus [2]): 25%
Animals (Mus musculus [3]): 63%
Animals (Mus musculus [4]): 75%
Animals (Mus musculus [5]): 88%
Animals (Mus musculus [6]): 12%
Animals (Mus musculus [7]): 12%
Animals (Mus musculus [8]): 12%
Animals (Mus musculus [9]): 38%
Animals (Mus musculus [10]): 25%
Paw swelling (Mus musculus [11]): 2.17 mm
Paw swelling (Mus musculus [12]): 2.86 mm
Paw swelling (Mus musculus [13]): 3.09 mm
Paw swelling (Mus musculus [14]): 2.24 mm
Paw swelling (Mus musculus [15]): 2.2 mm
Paw swelling (Mus musculus [16]): 2.15 mm
Paw swelling (Mus musculus [17]): 2.15 mm
Paw swelling (Mus musculus [18]): 2.21 mm
Animals (Mus musculus [19]): 75%
Animals (Mus musculus [20]): 75%
Animals (Mus musculus [21]): 100%
Animals (Mus musculus [22]): 100%
Animals (Mus musculus [23]): 88%
Paw swelling (Mus musculus [24]): 2.75 mm
Paw swelling (Mus musculus [25]): 2.18 mm
Paw swelling (Mus musculus [26]): 2.32 mm
Paw swelling (Mus musculus [27]): 2.59 mm
Paw swelling (Mus musculus [28]): 2.75 mm
Paw swelling (Mus musculus [29]): 2.56 mm
Animals (Mus musculus [30]): 0%
Animals (Mus musculus [31]): 75%

IC50 (L1210): 8.1 nM
SMILES: Nc1nc(N)c2nc(CCc3ccc(C(=O)NC(CCC(=O)O)C(=O)O)s3)cnc2n1 (stereo not given)
IC50 [1]: 3.1 nM
Animals (Mus musculus [32]): 0%
Animals (Mus musculus [5]): 50%
Animals (Mus musculus [33]): 38%
Animals (Mus musculus [34]): 0%
Animals (Mus musculus [8]): 0%
Animals (Mus musculus [10]): 0%
Paw swelling (Mus musculus [12]): 2.58 mm
Paw swelling (Mus musculus [35]): 2.38 mm
Paw swelling (Mus musculus [15]): 2.15 mm
Paw swelling (Mus musculus [18]): 2.15 mm
Paw swelling (Mus musculus [36]): 2.14 mm
Animals (Mus musculus [22]): 50%
Animals (Mus musculus [37]): 25%
Paw swelling (Mus musculus [27]): 2.28 mm
Paw swelling (Mus musculus [38]): 2.26 mm
Paw swelling (Mus musculus [39]): 2.16 mm
